Assay [1] has as its system Plasmodium falciparum. Briefly: Antimalarial activity against multidrug-resistant Plasmodium falciparum K1. It counts as functional, organism-based. An outline of the steps: (§1)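 Multidrug-resistant P. falciparum K1 cultures assayed by microculture radioisotope technique (Desjardins method). IC50 determined, and percent inhibition measured at a single concentration of 10 µg/mL.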

The subject of assay [2] is Plasmodium falciparum. Briefly: Antimalarial activity against multidrug-resistant Plasmodium falciparum K1 at 10 ug/mL. It counts as functional. An outline of the steps:
as §1

Another assay deals with NCI-H187. The assay can be described thus: Cytotoxicity against human NCI-H187 cells. It counts as functional, cell-based. An outline of the steps: (§2)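 Colorimetric cytotoxicity assay on KB (oral epidermoid carcinoma), BC (breast cancer), NCI-H187 (small cell lung cancer) and Vero (African green monkey kidney fibroblast) cells. Values reported as IC50 (µM).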
Assay [3] is described as follows: Cytotoxicity against human BC cells. The assay is classed as functional, cell-based. In a few lines:
as §2

The next assay deals with Vero. The assay can be described thus: Cytotoxicity against african green monkey Vero cells. The assay is classed as cell-based. The conditions noted are these: Chlorocebus sabaeus. An outline of the steps: as §2
For a further assay, the system named is KB. The assay can be described thus: Cytotoxicity against human KB cells. It counts as functional, cell-based. In a few lines:
as §2

Non-standard residues stand in square brackets, D forms with d. Residues, ends and D or L forms follow the SMILES beside them. NMeY = CN[C@@H](Cc1ccc(O)cc1)C(=O)O; dNMeF = CN[C@H](Cc1ccccc1)C(=O)O; Sar = CNCC(=O)O

Take `COc1cc(OC)c2c(O)c3c(c(-c4c5c(c(O)c6c(OC)cc(OC)cc46)CO[C@@H](C)[C@H]5O)c2c1)[C@H](O)[C@H](C)OC3`: in the assay on Plasmodium falciparum [1], the IC50 (commonly the concentration that inhibits the measured activity by half) amounted to 8.1 µM. The inhibition (as a rule, the percentage by which the read-out fell short of the control) at 10 µg/mL in the assay with Plasmodium falciparum [2] is below 50%.
`COc1cc(OC)c2c(O)c3c(c(-c4c5c(c(O)c6c(OC)cc(OC)cc46)CO[C@@H](C)[C@H]5OC(C)=O)c2c1)[C@H](OC(C)=O)[C@H](C)OC3` returned an IC50 in the assay with Plasmodium falciparum [1] of 3.3 µM.
Molecule `COc1cc(OC)c2c(O)c3c(c(-c4c5c(c(O)c6c(OC)cc(O)cc46)CO[C@@H](C)[C@H]5OC(C)=O)c2c1)[C@H](OC(C)=O)[C@H](C)OC3` showed an inhibition at 10 µg/mL in the assay on Plasmodium falciparum [2] below 50%.
In the assay on Plasmodium falciparum [1], `COc1cc(OC)c2c(O)c3c(c(-c4c(OC)cc(OC)c5c(O)c6c(cc45)[C@H](O)[C@H](C)OC6)c2c1)[C@H](O)[C@H](C)OC3` registered an IC50 of 12 µM. Further, in the assay on Plasmodium falciparum [2], the inhibition at 10 µg/mL was below 50%.
Turning to `COc1cc(OC)c2c(O)c3c(c(-c4c5c(c(O)c6c(OC)cc(O)cc46)CO[C@@H](C)[C@H]5O)c2c1)[C@H](O)[C@H](C)OC3`, the inhibition at 10 µg/mL in the assay on Plasmodium falciparum [2] was below 50%.
As to `COc1cc(OC)c2c(O)c3c(c(-c4c(O)cc(OC)c5c(O)c6c(cc45)[C@H](O)[C@H](C)OC6)c2c1)[C@H](O)[C@H](C)OC3`, in the assay with Plasmodium falciparum [1], the IC50 was determined as 3.3 µM.
With `CC[C@H](C)[C@@H]1NC(=O)[C@H](Cc2ccc(O)cc2)N(C)C(=O)[C@H](Cc2ccccc2)NC(=O)CN(C)C(=O)[C@@H]2CCCN2C(=O)[C@@H](Cc2ccccc2)N(C)C(=O)[C@H](CC(C)C)NC1=O` [CORDYHEPTAPEPTIDE A] (cyclo(F[NMeY]IL[dNMeF]P[Sar])), the IC50 amounted to 180 nM with NCI-H187; 3.8 µM in the assay on Plasmodium falciparum [1]; 200 nM in assay [3]; 14 µM in the assay with Vero; 780 nM in the assay on KB.

Values taken from ChEMBL document CHEMBL1141306, “ES-242 derivatives and cycloheptapeptides from Cordyceps sp. strains BCC 16173 and BCC 16176” (J Nat Prod, 2007).
